These results are taken from ChEMBL document CHEMBL2407076, “cis-Restricted 3-aminopyrazole analogues of combretastatins: synthesis from plant polyalkoxybenzenes and biological evaluation in the cytotoxicity and phenotypic sea urchin embryo assays” (2013).

Assay [1] deals with Paracentrotus lividus. As to the kind of experiment: Antiproliferative activity against sea urchin embryo assessed as cleavage arrest compound treated at 45 to 55 mins prior to first mitotic cycle completion and measured at 2.5 to 5.5 hrs post fertilization. Format: functional. The gist of the method:
(§1)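 Fertilized eggs were treated 8−20 min after fertilization. The embryos were held at room temperature in filtered seawater as a monolayer of up to 2000 embryos/mL. Compounds were given as 2-fold decreasing concentrations from a 10 mM DMSO stock diluted 10-fold in 95% EtOH, with DMSO ≤0.05% and EtOH ≤1%. Embryos were scored by light microscopy. The value is the effective threshold concentration, measured in duplicate.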

The test system of assay [2] is Paracentrotus lividus. As to the kind of experiment: Antiproliferative activity against sea urchin embryo assessed as cleavage alteration compound treated at 45 to 55 mins prior to first mitotic cycle completion and measured at 2.5 to 5.5 hrs post fertilization. Format: functional. Put shortly:
as §1

The subject of assay [3] is Paracentrotus lividus. The experiment in a line: Microtubule destabilizing activity in sea urchin embryo assessed as embryo spinning compound treated just after hatching at 8 to 10 hrs post fertilization and measured after 15 mins to 20 hrs of treatment.
A short description of assay [4]: Growth inhibition of human NCI60 cells at 10 uM after 48 hrs by SRB assay. To be noted: NCI60, 48 h, read-out: GI. Format: functional. Put shortly:
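Tested in the NCI60 single-dose screen at 10 μM. The value is the mean percent inhibition of cell growth across the panel.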

The next assay deals with OVCAR-8. As to the kind of experiment: Growth inhibition of human OVCAR8 cells after 48 hrs by SRB assay. Format: functional, cell-based. Put shortly: (§2)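 Tested in the NCI60 anticancer drug screen. GI50 is the concentration giving 50% cell growth inhibition. For the panel-wide line, the value is the mean GI50 across the panel.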
(In general: The SRB assay estimates cell density from bound dye.)

The next assay has as its system NCI/ADR-RES. The experiment in a line: Growth inhibition of human NCI/ADR-RES cells after 48 hrs by SRB assay. Format: functional, cell-based. Put shortly:
as §2

The subject of another assay is NCI-H522. As to the kind of experiment: Growth inhibition of human NCI-H522 cells after 48 hrs by SRB assay. Format: functional. The settings on record: NCI-H522, 48 h. Put shortly: as §2
The next assay deals with MDA-MB-435. As to the kind of experiment: Growth inhibition of human MDA-MB-435 cells after 48 hrs by SRB assay. Format: functional. To be noted: MDA-MB-435, 48 h. Put shortly: as §2
Assay [5] is described as follows: Growth inhibition of human NCI60 cells after 48 hrs by SRB assay. The settings on record: NCI60, 48 h. Format: functional. Put shortly: as §2
The next assay has as its system K562. The experiment in a line: Growth inhibition of human K562 cells after 48 hrs by SRB assay. Format: functional. The settings on record: K562, 48 h. The gist of the method: as §2
For another assay, the system named is SR. The experiment in a line: Growth inhibition of human SR cells after 48 hrs by SRB assay. Format: functional. The gist of the method:
as §2

Another assay has as its system HL-60(TB). As to the kind of experiment: Growth inhibition of human HL-60(TB) cells after 48 hrs by SRB assay. To be noted: HL-60, 48 h. Format: functional. The gist of the method:
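Tested in the NCI60 anticancer drug screen. HL-60(TB) is one of the leukemia lines in the panel. Value reported as GI50, the concentration needed for 50% inhibition of cell growth.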

The next assay relates to KM12. As to the kind of experiment: Growth inhibition of human KM12 cells after 48 hrs by SRB assay. Format: functional. The settings on record: KM12, 48 h. Put shortly: as §2
For the next assay, the system named is SW-620. As to the kind of experiment: Growth inhibition of human SW620 cells after 48 hrs by SRB assay. The settings on record: SW-620, 48 h. Format: functional. Put shortly: as §2
For a further assay, the system named is OVCAR-3. As to the kind of experiment: Growth inhibition of human OVCAR3 cells after 48 hrs by SRB assay. Format: functional. To be noted: OVCAR-3, 48 h. The gist of the method:
as §2

Activity calls are given as the source filed them.

For the compound `COc1ccc(-c2[nH]nc(N)c2-c2cc3c(c(OC)c2OC)OCO3)cc1`, the EC in the assay with Paracentrotus lividus [1], in the assay with Paracentrotus lividus [2] and with Paracentrotus lividus [3] was more than 4 µM in each case.
In the case of `COc1ccc(-c2c(N)n[nH]c2-c2cc(OC)c3c(c2)OCO3)cc1`, the EC with Paracentrotus lividus [1] is more than 4 µM; with Paracentrotus lividus [2] it was 1 µM; in the assay on Paracentrotus lividus [3], more than 5 µM. The inhibition of growth at 10 µM in assay [4] came out at 18.1%.
As to `COc1ccc(-c2[nH]nc(N)c2-c2cc(OC)c(OC)c(OC)c2)cc1`, the EC with Paracentrotus lividus [1] came to 0.05 µM; with Paracentrotus lividus [2] it was 0.01 µM; in the assay on Paracentrotus lividus [3], 1 µM. The “growth inhibition (GI)” value in the assay with OVCAR-8 and in the assay with NCI/ADR-RES was “Active” throughout. Besides, the GI50 in the assay with NCI-H522 is less than 10 nM; with MDA-MB-435, less than 10 nM; in assay [5] it was 46 nM. In addition, the inhibition of growth at 10 µM in [4] is 89.2%.
Turning to `COc1ccc(-c2c(N)n[nH]c2-c2cc(OC)c(OC)c(OC)c2)cc1`, the EC in the assay with Paracentrotus lividus [1] was 1 µM; in the assay with Paracentrotus lividus [2] it was 0.1 µM; with Paracentrotus lividus [3], more than 10 µM. For the same compound, the “growth inhibition (GI)” value in the assay on OVCAR-8 and in the assay on NCI/ADR-RES was “Active” each time. Moreover, the GI50 in the assay on K562 is less than 100 nM; with SR, less than 100 nM; in assay [5], 302 nM; with HL-60(TB), less than 100 nM; with KM12, less than 100 nM; with SW-620, less than 100 nM. This compound also showed a GI50 in the assay on OVCAR-3 of less than 100 nM. Further, the inhibition of growth at 10 µM in assay [4] amounted to 75.8%.
As for `COc1ccc(-c2c(N)n[nH]c2-c2cc3c(c(OC)c2OC)OCO3)cc1`, the EC in the assay on Paracentrotus lividus [1], in the assay with Paracentrotus lividus [2] and with Paracentrotus lividus [3] was more than 4 µM each time. Besides, in assay [4], the inhibition of growth at 10 µM was determined as 3.38%.
Regarding `COc1ccc(-c2[nH]nc(N)c2-c2cc(OC)c3c(c2OC)OCO3)cc1`, the EC with Paracentrotus lividus [1], in the assay with Paracentrotus lividus [2] and with Paracentrotus lividus [3] was more than 4 µM throughout.
Take `COc1ccc(-c2c(N)n[nH]c2-c2cc(OC)c3c(c2)OCCO3)cc1`: the results for the EC with Paracentrotus lividus [1], in the assay with Paracentrotus lividus [2] and in the assay on Paracentrotus lividus [3] were more than 4 µM, 1 µM and more than 5 µM, respectively. Further, the inhibition of growth at 10 µM in assay [4] stood at 32%.
With `COc1ccc(-c2c(N)n[nH]c2-c2cc(OC)c3c(c2OC)OCO3)cc1`, the EC in the assay on Paracentrotus lividus [1] is more than 4 µM; in the assay on Paracentrotus lividus [2], 4 µM; in the assay on Paracentrotus lividus [3] it was more than 4 µM.
On to `COc1ccc(-c2[nH]nc(N)c2-c2cc(OC)c3c(c2)OCO3)cc1`, for which the EC was more than 4 µM with Paracentrotus lividus [1], 0.2 µM in the assay on Paracentrotus lividus [2] and more than 10 µM in the assay with Paracentrotus lividus [3]. Further, the “growth inhibition (GI)” value with OVCAR-8 and in the assay with NCI/ADR-RES was “Active” throughout. Moreover, the concentration for 50% growth inhibition (GI50) in [5] was found to be 4370 nM. Moreover, the inhibition of growth at 10 µM in assay [4] stood at 46%.

One may read the GI50 as the concentration giving 50% growth inhibition.
